# Scp-1 inhibitor: blocks human Scp-1 phosphatase activity; Q9GZU7; Recombinant Scp1, phosphopeptide, malachite green phosphate absorbance; inhibition, % at 20 µM; 340,000 compounds, 0.88% hits; AID 493091;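 active means inhibition above about 50% at 20 µM, limit read from the data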;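 further: plate controls were DMSO wells with enzyme for no effect and wells lacking enzyme for full effect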
#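 Material – SCP-1 phosphatase catalytic domain, residues 76-261 · Buffer or medium – Acidic Tris acetate buffer with magnesium and detergent · Also added – Phospho 17-mer peptide substrate · Compound – single 20 µM dose, 1% DMSO · Times – 45 min room-temperature reaction, 5 min colour, 30 min stabiliser · Technique – Phosphate-binding colour reagent, absorbance read at 630 nm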
# FAS-TE inh: inhibitors of human fatty acid synthase thioesterase domain. recombinant FAS-TE, OMFH fluorogenic substrate, fluorescence endpoint. inhibition, % at 15 µM. P49327. AID 602261. 360,000 compounds, 0.67% hits;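 active means compounds whose normalised, plate-corrected inhibition of enzyme fluorescence in the single-dose primary screen is 50% or more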;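 further: 0% = DMSO with enzyme and 100% = substrate without enzyme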
# STEP block: inhibitors of human striatal-enriched phosphatase STEP. P54829. 360,000 compounds, 0.25% hits. inhibition, % at 20 µM. recombinant STEP, OMFP fluorogenic substrate, fluorescence;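 active means inhibition at 20 µM, scaled per plate between control wells, above about 37%, limit read from the data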;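 further: 0% = DMSO with enzyme and substrate and 100% = substrate only without enzyme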
# Target sequence (P54829 whole entry, looked up): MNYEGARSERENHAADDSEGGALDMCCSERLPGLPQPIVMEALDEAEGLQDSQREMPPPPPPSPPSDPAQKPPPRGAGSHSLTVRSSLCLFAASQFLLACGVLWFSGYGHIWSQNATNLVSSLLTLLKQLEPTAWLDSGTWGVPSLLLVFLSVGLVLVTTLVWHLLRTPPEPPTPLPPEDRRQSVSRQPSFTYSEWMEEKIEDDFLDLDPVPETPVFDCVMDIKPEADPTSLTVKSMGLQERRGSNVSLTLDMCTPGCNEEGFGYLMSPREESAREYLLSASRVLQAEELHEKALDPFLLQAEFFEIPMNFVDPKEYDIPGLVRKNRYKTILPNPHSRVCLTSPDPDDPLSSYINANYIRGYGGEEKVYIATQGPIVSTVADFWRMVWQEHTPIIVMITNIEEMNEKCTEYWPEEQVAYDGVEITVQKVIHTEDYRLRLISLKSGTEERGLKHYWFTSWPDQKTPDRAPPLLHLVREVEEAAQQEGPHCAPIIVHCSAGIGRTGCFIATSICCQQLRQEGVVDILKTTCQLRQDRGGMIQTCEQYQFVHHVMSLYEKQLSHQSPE
#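 Also added – OMFP at 25 µM · Test system – STEP tyrosine phosphatase · Technique – FITC-channel fluorescence of OMFP product · Schedule – 20 min at room temperature, dark · Evaluation – control-normalized % inhibition with plate pattern correction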
# SUMO1 PPI mod: SUMO1-SIM interaction modulation; SUMO1 binding to a labelled peptide, TR-FRET, 1 h; AID 602429; 360,000 compounds, 0.33% hits; P63165; inhibition, % at 20 µM; in the data active means inhibition above about 37%
# LMPTP block: blocks human LMPTP phosphatase | recombinant LMPTP-A, OMFP fluorogenic substrate, fluorescence intensity | inhibition, % at 20 µM | 360,000 compounds, 0.22% hits;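 active means compounds that cut the enzyme signal by at least half of the control window in the single-dose screen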;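 further: plate controls were DMSO wells with enzyme plus substrate for no effect and substrate without enzyme for full effect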
#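 Buffer or medium: Bis-Tris pH 6.0, DTT, detergent; Assay system: LMPTP-A enzyme; Quantity: 0.625 nM enzyme; Detection: endpoint fluorescence intensity; Times: 50 min dark incubation at room temperature; Controls: substrate-only low control, DMSO enzyme-plus-substrate high control; Doses: single 20 µM dose; Read-out: percent inhibition versus substrate-only and uninhibited controls; Reagent: 400 µM OMFP.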
# Scp1 confirm: confirmation of human Scp-1 phosphatase inhibitors; inhibition, % at 20 µM; 2,500 compounds, 61% hits; shares compounds with Scp-1 inhibitor; recombinant SCP-1 catalytic domain, phosphate release, malachite green absorbance;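 further: plate controls were DMSO with enzyme for no effect and buffer wells lacking enzyme for full effect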
# MG interference: interferes with malachite green readout, flagging false Scp-1 hits; shares compounds with Scp-1 inhibitor; Colorimetric interference counterscreen, malachite green absorbance 630 nm; apparent inhibition (interference), % at 20 µM; 2,500 tested, under 10 active; AID 540313;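 further: compounds added after enzyme reaction finished so only phosphate colour detection is probed; plate controls were DMSO wells with completed Scp-1 reaction for no effect and substrate wells lacking enzyme for full effect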
# Scp-1 Tm shift: Scp-1 (human) binding by thermal shift; thermal shift relative to vanadate control, % at 40 µM; shares compounds with Scp-1 inhibitor; 1,500 compounds, 25% hits; Recombinant SCP1, Sypro Orange thermal shift Tm;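 active means substances whose mean melting-temperature shift, as a percentage of the reference inhibitor's shift, reaches about 5.3%, limit read from the data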;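 further: 0% = Tm of DMSO wells and 100% = Tm with sodium orthovanadate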
# * hit, by the source's call; / = no result shown. The list is not random: actives were taken first. Their share in the collection is about 1.9%.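 How the source made its calls, unless noted: active means inhibition of at least 30% at 20 µM; inactive means the rest.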
SMILES,Scp-1 inhibitor,FAS-TE inh,STEP block,SUMO1 PPI mod,LMPTP block,Scp1 confirm,MG interference,others
CC(Oc1cccc(Cl)c1)C(=O)Nc1cc(=O)n(C)c(=O)n1C (configuration not stated),-6,-4,-2,3,1,-9,-2,
COC(=O)c1ccccc1NC(=O)c1noc2c1CCC2,70*,12,13,2,8,65*,-15,Scp-1 Tm shift=4
Cc1ccc(NC(=O)/C(=C/c2cccc([N+](=O)[O-])c2)NC(=O)C2CCCCC2)c(C)c1,-3,8,-3,-2,1,/,/,
Cc1nc(CN2CCCCC2)cc(=O)[nH]1,5,-2,-2,0,-2,/,/,
C#CCNC(=O)C[C@@H]1C[C@@]2(C(=O)OCC)CCCC=C2N(CCC2=CCCCC2)C1=O,/,/,/,1,0,/,/,
CCOC(=O)c1ccc(N2C(=O)c3n[nH]c(C)c3C2c2ccc(OC)c(OC)c2)cc1 (configuration not stated),57*,-1,1,3,-1,-9,-4,
NNc1nccc(Nc2ccccc2C(=O)O)n1,66*,-10,0,27,20,65*,-7,Scp-1 Tm shift=0
COCCNC(=O)C1CCCN(S(=O)(=O)c2cccc3nsnc23)C1 (configuration not stated),-1,-3,0,-28,-1,/,/,
O=C(O)c1cc(-c2cccs2)nn1-c1cccc(Cl)c1,4,-3,-1,13,-1,/,/,
C=C(C)C(=O)Nc1cccc(C2=NOC3(C2)C[C@@H](C(N)=O)N(C(=O)c2cc([N+](=O)[O-])cc([N+](=O)[O-])c2C)C3)c1 (some centres not stated),70*,1,1,46*,1,64*,-6,Scp-1 Tm shift=4
CC(C)NC(=O)Nc1ccc2c(c1)C(=O)N([C@H](C)CO)C[C@H](C)[C@@H](CN(C)C(=O)Nc1ccc3c(c1)OCO3)O2,62*,-7,0,1,-1,-7,-17,
Cc1nc(N2CCOCC2)c2c(C)c(C(=O)Nc3ccccc3Cl)sc2n1,51*,5,1,1,2,-13,-11,
COc1ccc(Br)cc1C(=O)Nc1cccc(-c2nnc(-c3ccco3)o2)c1,98*,16,33,18,32,72*,-11,Scp-1 Tm shift=2
C#CCN1CCc2onc(-c3ccc(Br)cc3)c2C1=O,/,/,/,-1,0,/,/,
COc1ccc(C(O)c2cnc(C)n2Cc2ccccc2)cc1 (configuration not stated),/,-3,0,0,0,/,/,
COc1ccc2c(=O)c3c(=O)n(Cc4ccco4)c(-c4ccco4)nc3oc2c1,92*,2,20,13,47,74*,-2,Scp-1 Tm shift=4
CCOC(=O)c1c(NC(=O)CSc2nnc(-c3cccc(C)c3)n2CC)sc(C(C)=O)c1C,7,37,5,-8,3,/,/,
Cc1cccc(C)c1NC(=O)C(c1ccncc1)N1CCN(CCN(C)C)CC1 (configuration not stated),/,/,/,-2,-6,/,/,
O=C(CSc1ccsc1[N+](=O)[O-])Nc1cc(F)ccc1F,72*,8,5,0,21,66*,-16,Scp-1 Tm shift=8.1*
O=C(Nc1ccc(S(=O)(=O)NC2=NCCCCC2)cc1)c1cccc(S(=O)(=O)N2CCOCC2)c1,50*,-1,-6,8,57*,-1,-5,
COc1ccc(N2CCN(C(CNC(=O)C3CCCCC3)c3ccco3)CC2)cc1 (configuration not stated),-4,-4,0,4,1,/,/,
O=C(Nc1ncc2c(n1)CC(c1ccco1)CC2=O)c1ccccc1 (configuration not stated),-8,-4,0,-4,5,/,/,
CCOC(=O)C1CCN(S(=O)(=O)c2ccc(Cl)s2)CC1,1,6,-1,6,-1,/,/,
COc1cc(CC2COC(c3ccc(O)c(OC)c3)C2COC(C)=O)ccc1O (configuration not stated),85*,-1,-4,18,13,61*,-13,Scp-1 Tm shift=5

# Source: PubChem BioAssay
